Reference: ChEMBL document CHEMBL4270638, “Sulfonyl-containing phenyl-pyrrolyl pentane analogues: Novel non-secosteroidal vitamin D receptor modulators with favorable physicochemical properties, pharmacokinetic properties and anti-tumor activity” (Eur J Med Chem, 2018)
Values after ≈ are worked out from the molar mass of the structure shown.

Tests used:
MCF7 [1] = assay: Induction of apoptosis in human MCF7 cells expressing VDR siRNA assessed as live cells at 1 uM after 24 hrs by Annexin-V-FITC/propidium iodide staining based flow cytometry (reference value: 98.35%); assay type: functional
MCF7 [2] = assay: Cell cycle arrest in human MCF7 cells expressing VDR siRNA assessed as accumulation at G0/G1 phase at 1 uM after 24 hrs by propidium iodide staining based flow cytometry (reference value: 49.17%); assay type: functional
BXPC-3 = assay: Antiproliferative activity against human BxPC3 cells after 24 hrs by MTT assay; assay type: functional, cell-based; details: BXPC-3, 24 h
MCF7 [3] = assay: Induction of apoptosis in human MCF7 cells expressing scrambled siRNA assessed as late apoptotic cells at 1 uM after 24 hrs by Annexin-V-FITC/propidium iodide staining based flow cytometry (reference value: 0.98%); assay type: functional
MCF7 [4] = assay: Cell cycle arrest in human MCF7 cells expressing VDR siRNA assessed as accumulation at S phase at 1 uM after 24 hrs by propidium iodide staining based flow cytometry (reference value: 32%); assay type: functional
MCF7 [5] = assay: Induction of apoptosis in human MCF7 cells expressing scrambled siRNA assessed as live cells at 1 uM after 24 hrs by Annexin-V-FITC/propidium iodide staining based flow cytometry (reference value: 97.93%); assay type: functional
MCF7 [6] = assay: Induction of apoptosis in human MCF7 cells expressing VDR siRNA assessed as necrotic cells at 1 uM after 24 hrs by Annexin-V-FITC/propidium iodide staining based flow cytometry (reference value: 0.15%); assay type: functional
MCF7 [7] = assay: Induction of apoptosis in human MCF7 cells expressing VDR siRNA assessed as early apoptotic cells at 1 uM after 24 hrs by Annexin-V-FITC/propidium iodide staining based flow cytometry (reference value: 0.49%); assay type: functional
[8] = Solubility of the compound in water at pH 7.4 by HPLC method; assay type: physicochemical
In short: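 Aqueous solubility measured at pH 7.4, with samples quantified by HPLC.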

MCF7 [9] = assay: Induction of apoptosis in human MCF7 cells expressing scrambled siRNA assessed as necrotic cells at 1 uM after 24 hrs by Annexin-V-FITC/propidium iodide staining based flow cytometry (reference value: 0.16%); assay type: functional
MCF7 [10] = assay: Induction of apoptosis in human MCF7 cells expressing scrambled siRNA assessed as early apoptotic cells at 1 uM after 24 hrs by Annexin-V-FITC/propidium iodide staining based flow cytometry (reference value: 0.93%); assay type: functional
PC-3 = assay: Antiproliferative activity against human PC3 cells after 24 hrs by MTT assay; assay type: functional, cell-based; details: PC-3, 24 h
MCF7 [11] = assay: Antiproliferative activity against human MCF7 cells after 24 hrs by MTT assay; assay type: functional, cell-based; details: MCF7, 24 h
MCF7 [12] = assay: Cell cycle arrest in human MCF7 cells expressing VDR siRNA assessed as accumulation at G2/M phase at 1 uM after 24 hrs by propidium iodide staining based flow cytometry (reference value: 17.57%); assay type: functional
MCF7 [13] = assay: Cell cycle arrest in human MCF7 cells expressing scrambled siRNA assessed as accumulation at G2/M phase at 1 uM after 24 hrs by propidium iodide staining based flow cytometry (reference value: 19.6%); assay type: functional
[14] = Half life in rat liver microsomes in presence of NADPH by HPLC method; assay type: ADME, microsome
In short: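 Compounds incubated with rat liver microsomes plus NADPH. Remaining compound quantified by HPLC at 0, 5, 10, 20, 30, 45, 60 and 90 min, and half-life calculated.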

MCF7 [15] = assay: Induction of apoptosis in human MCF7 cells expressing VDR siRNA assessed as late apoptotic cells at 1 uM after 24 hrs by Annexin-V-FITC/propidium iodide staining based flow cytometry (reference value: 1.01%); assay type: functional
MCF7 [16] = assay: Cell cycle arrest in human MCF7 cells expressing scrambled siRNA assessed as accumulation at S phase at 1 uM after 24 hrs by propidium iodide staining based flow cytometry (reference value: 29.79%); assay type: functional
MCF7 [17] = assay: Cell cycle arrest in human MCF7 cells expressing scrambled siRNA assessed as accumulation at G0/G1 phase at 1 uM after 24 hrs by propidium iodide staining based flow cytometry (reference value: 49.28%); assay type: functional

Structure (SMILES)	IC50 (BXPC-3) [µM]	IC50 (PC-3) [µM]	IC50 (MCF7 [11]) [µM]	other results
CCN(CC)CCNC(=O)c1cc(C(CC)(CC)c2ccc(OCSc3ccccc3)c(C)c2)cn1CC	5.37	2.62	4.7	Activity (MCF7 [1]): 97.14%; Activity (MCF7 [2]): 50.29%; Activity (MCF7 [3]): 3.65%; Activity (MCF7 [4]): 30.97%; Activity (MCF7 [5]): 94.44%; Activity (MCF7 [6]): 0.37%; Activity (MCF7 [7]): 0.58%; solubility [8]: 0.6 µg/mL (≈ 1.12 µM); Activity (MCF7 [9]): 0.9%; Activity (MCF7 [10]): 1.01%; Activity (MCF7 [12]): 17.3%; Activity (MCF7 [13]): 11.15%; half-life [14]: 71.4 min; Activity (MCF7 [15]): 1.91%; Activity (MCF7 [16]): 31.75%; Activity (MCF7 [17]): 55.79%
CCn1c(C(=O)N[C@@H](CO)CCCO)ccc1C(CC)(CC)c1ccc(OCS(=O)(=O)c2ccccc2)c(C)c1	16.4	13.4	29.6	
CCn1c(C(=O)N[C@H](CC(=O)O)C(=O)O)ccc1C(CC)(CC)c1ccc(OCS(=O)(=O)c2ccccc2)c(C)c1	> 50	> 50	> 50	
CCn1c(C(=O)N[C@@H](C)C(=O)OC)ccc1C(CC)(CC)c1ccc(OCS(=O)(=O)c2ccccc2)c(C)c1	17.9	> 50	43.7	
CCn1c(C(=O)N[C@H](C)C(=O)OC)ccc1C(CC)(CC)c1ccc(OCS(=O)(=O)c2ccccc2)c(C)c1	> 50	> 50	> 50	
CCn1c(C(=O)N[C@@H](CO)C(C)C)ccc1C(CC)(CC)c1ccc(OCS(=O)(=O)c2ccccc2)c(C)c1	13.2	10.6	18.8	
CCn1c(C(=O)NC2(C(=O)O)CC2)ccc1C(CC)(CC)c1ccc(OCS(=O)(=O)c2ccccc2)c(C)c1	> 50	26.3	41.2	
CCn1c(C(=O)N[C@H](C(=O)O)C(C)C)ccc1C(CC)(CC)c1ccc(OCS(=O)(=O)c2ccccc2)c(C)c1	16.2	3.65	24.5	
CCn1c(C(=O)NCCNC(=O)OC(C)(C)C)ccc1C(CC)(CC)c1ccc(OCS(=O)(=O)c2ccccc2)c(C)c1	> 50	> 50	> 50	
CCn1c(C(=O)NCC(=O)OC)ccc1C(CC)(CC)c1ccc(OCS(=O)(=O)c2ccccc2)c(C)c1	20	> 50	> 50	
CCn1c(C(=O)NC2(CO)CC2)ccc1C(CC)(CC)c1ccc(OCS(=O)(=O)c2ccccc2)c(C)c1	45.4	3.56	28.8	
CCn1c(C(=O)NC(C)(C)CO)ccc1C(CC)(CC)c1ccc(OCS(=O)(=O)c2ccccc2)c(C)c1	18.3	9.85	20.7	
CCN(CC)CCNC(=O)c1ccc(C(CC)(CC)c2ccc(OCS(=O)(=O)c3ccccc3)c(C)c2)n1CC	6.27	7.13	4.68	solubility [8]: 117 µg/mL (≈ 207 µM); half-life [14]: 62.4 min
CCn1c(C(=O)N[C@@H](C)C(=O)O)ccc1C(CC)(CC)c1ccc(OCS(=O)(=O)c2ccccc2)c(C)c1	20.8	16.8	35.5	
CCn1c(C(=O)NCC(=O)O)ccc1C(CC)(CC)c1ccc(OCS(=O)(=O)c2ccccc2)c(C)c1	> 50	30.1	33.1	
CCn1c(C(=O)N[C@H](CCC(=O)O)C(=O)O)ccc1C(CC)(CC)c1ccc(OCS(=O)(=O)c2ccccc2)c(C)c1	> 50	> 50	> 50	
CCn1c(C(=O)N[C@@H](C)CO)ccc1C(CC)(CC)c1ccc(OCS(=O)(=O)c2ccccc2)c(C)c1	15.3	9.52	10.8	solubility [8]: 35.7 µg/mL (≈ 67.8 µM); half-life [14]: 43.8 min
